Assay outcomes: PubChem, Broad Institute
CAL PDZ FP-1 = untagged CAL PDZ binding inhibitors, primary screen, biochemical, fluorescence polarization, HTS | inhibition, % at 24.9 µM | Golgi-associated PDZ and coiled-coil motif-containing protein (Homo sapiens), Q9HD26 | purified CAL PDZ, TMR-peptide fluorescence polarization, 1 h | actives 0.92% (n = 300,000);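 active = mean inhibition of at least 30% with at least half of replicates also reaching 30%; inconclusive = no clear call, values can overlap the other calls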;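 note: 0% = DMSO neutral control and 100% = excess unlabeled competitor peptide PRC23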
SR-BI HDL uptake = inhibitors of SR-BI mediated HDL lipid uptake, primary screen, ldlA[mSR-BI] cells, fluorescence, single point; Scavenger receptor class B member 1 (Mus musculus), Q61009; ldlA[mSR-BI] CHO cells, DiI-HDL uptake fluorescence, 3 h; AID 488896, 2010; actives 0.96% (n = 320,000); inhibition, % at 12.5 µM;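 active = mean replicate inhibition of at least 70% and a set share of replicates each scoring 70 or more; inconclusive = meets just one of the two criteria; inactive = fails both criteria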;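 note: 0% = median of neutral control wells and 100% = median of positive control wells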
Target sequence (Q61009 whole entry, looked up): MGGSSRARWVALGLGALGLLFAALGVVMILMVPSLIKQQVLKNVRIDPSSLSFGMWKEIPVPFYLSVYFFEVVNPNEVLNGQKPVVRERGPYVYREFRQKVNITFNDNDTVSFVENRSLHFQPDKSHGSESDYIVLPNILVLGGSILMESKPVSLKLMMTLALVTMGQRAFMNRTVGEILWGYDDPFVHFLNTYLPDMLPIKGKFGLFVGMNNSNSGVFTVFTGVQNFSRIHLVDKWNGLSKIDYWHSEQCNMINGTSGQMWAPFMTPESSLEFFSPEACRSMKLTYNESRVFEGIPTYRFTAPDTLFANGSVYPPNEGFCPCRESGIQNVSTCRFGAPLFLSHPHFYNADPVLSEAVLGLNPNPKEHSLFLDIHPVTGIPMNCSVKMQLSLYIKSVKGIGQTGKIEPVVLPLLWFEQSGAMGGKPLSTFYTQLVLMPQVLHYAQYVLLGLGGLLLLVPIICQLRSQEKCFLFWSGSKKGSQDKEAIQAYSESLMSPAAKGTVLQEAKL
ARNT TACC3 PPI = disruptors of ARNT/TACC3 protein interaction, primary screen, biochemical, AlphaScreen, single concentration | inhibition, % at 9.99 µM | AID 623870, 2012 | actives 0.66% (n = 390,000) | AlphaScreen His-ARNT PAS-B/GST-TACC3 binding, luminescence; TACC3 fragment carries E629A point mutation;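 active = mean inhibition of replicates at least 50% and at least half of replicates each reaching 50%; inconclusive = half or more replicates reach 50% but mean below 50%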;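 note: 0% = complete ARNT plus TACC3 wells and 100% = ARNT alone without TACC3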
SR-BI uptake up = activators of SR-BI mediated DiI-HDL uptake, primary screen, ldlA[mSR-BI] CHO cells, DiI fluorescence; 3 h; 100 = double the neutral-control signal; activation, % at 12.5 µM; actives 0.096% (n = 320,000);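 active = mean replicate activation of at least 60% and every replicate at or above 60%; inconclusive = mean or all-replicate condition met, but not both; inactive = mean below 60% and not all replicates reaching 60%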;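 note: 0% = median plate neutral-control signal and 100% = twice that signal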
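Material – SR-BI-overexpressing, LDLR-lacking CHO cells · Medium – BSA-supplemented, HEPES-buffered Ham's F12, pH 7.4 · Doses – single concentration · Times – compound with DiI-HDL co-incubation, 3 h at 37 °C · Measured by – bottom-read fluorescence, 550/595 nm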
miR-122 sensor = miR-122 Renilla sensor signal increase in Huh7, primary screen, miR-122 inhibitor project, cell-based, single point, plate reader. activation (reporter increase), % at 12.5 µM. Huh7 miR-122 Renilla luciferase sensor, 48 h; neutral wells = 0, positive control = 100. actives 0.3% (n = 340,000). AID 602342, 2012;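 active = mean replicate activation score at least 90 and every replicate individually at or above 90; inconclusive = only one of the two criteria met; inactive = neither criterion met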;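 note: higher luciferase means less miR-122 activity so hits act as miR-122 inhibitors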
CAL PDZ FP-2 = CAL PDZ peptide-binding inhibitors, primary screen, biochemical, fluorescence polarization, Cer-tagged CAL PDZ, HTS; actives 0.02% (n = 330,000); AID 504414, 2011; Golgi-associated PDZ and coiled-coil motif-containing protein (Homo sapiens), Q9HD26; inhibition, % at 20 µM; purified CAL PDZ, TMR-peptide fluorescence polarization, 1 h;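 active = highest replicate inhibition of at least 40%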;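 note: plate controls were DMSO neutral control wells for no effect and unlabeled competitor peptide control wells for full effect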
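Assay system – tagged CAL PDZ protein CerCALP, purified · Timing – 1 h at RT · Compound – single point, 20 µM · Measured by – fluorescence polarization from S- and P-plane intensities, G-factor corrected · Evaluation – inhibition from polarization loss · Probe or stimulus – TMR reporter peptide T*-PRC34 · Buffer or medium – pH 7.4 phosphate-saline buffer, reducing agent, detergent, IgG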
The depositor's hits bear a star; ? = inconclusive; nt = not tested or not shown; + = active, no number; [ ] = another dose, or the depositor's remark. Most compounds without a hit are left out; they make up all but 2.1% or so of the library.

SMILES | CAL PDZ FP-1 | SR-BI HDL uptake | ARNT TACC3 PPI | SR-BI uptake up | miR-122 sensor | CAL PDZ FP-2
COc1ccc(-c2ccc3c(c2)[C@@H]2[C@@H](CCN2C(=O)Cc2ccccn2)[C@@H](CO)N3C)cc1 | nt | nt | 6 | nt | 3[16.7 µM] | nt
Cc1ccc(-c2c(C(=O)N/N=C/c3ccc4c(c3)OCO4)nnn2-c2nonc2N)cc1 | 1 | 76* | 0 | -76 | nt | -2
C#CCOCCOCCOCCNc1nc(N2CCOCC2)nc(N2CCN(C(=O)[C@H](Cc3cc4ccccc4[nH]3)n3cc([C@@H](N)C(C)CC)nn3)CC2)n1 (stereo partly drawn) | -1 | -1 | 4 | 1 | -7 | -1
Cc1n[nH]c(C)c1CCN(C)Cc1cn(C)nc1-c1ccc2c(c1)OCCO2 | 102* | -4 | 4 | 4 | 2 | 0
CC(=O)c1ccc(OCc2cc(C(=O)N3CCN(c4ccccc4)CC3C)no2)cc1 (stereo not drawn) | 6 | 8 | 7 | -8 | -3 | 0
CCC(=O)Nc1ccc(NC(=S)NC(=O)/C=C/c2ccco2)cc1 | -1 | 89* | -7 | -89 | 0 | -2
CCOCCCNC(=O)N[C@@H](C)C(=O)OC | 62* | -25 | -8 | 25 | 7 | nt
N#Cc1ccccc1NC(=O)C1SC(=Nc2ccccc2)C(C(=O)Nc2ccc(Cl)cc2)=C1N (stereo not drawn) | 3 | 108* | 1 | -108 | 8 | 2
C[C@H](CO)N1C[C@H](C)[C@@H](CN(C)S(=O)(=O)c2cccs2)OCCCC[C@H](C)Oc2ccc(NC(=O)CCCN(C)C)cc2C1=O | nt | nt | 3 | nt | 0[16.7 µM] | nt
COc1ccc(S(=O)(=O)Nc2ccc3c(c2)CC(=O)N([C@@H](C)CO)C[C@@H](C)[C@H](CN(C)S(=O)(=O)c2ccc(Cl)cc2)O3)cc1 | nt | nt | 5 | nt | -10[16.7 µM] | nt
CN(C)C(=O)C[C@H]1CC[C@H](NC(=O)C2CCOCC2)[C@@H](CO)O1 | nt | nt | -2 | nt | nt | nt
Cc1ccccc1NS(=O)(=O)c1ccc(C(=O)NNC(=O)c2ccccc2O)cc1 | -2 | 84* | 14 | -84 | 1 | -1
CC(C)OC(=O)N(C)C[C@@H]1OCc2cn(nn2)CCCC(=O)N([C@H](C)CO)C[C@@H]1C | nt | nt | -4 | nt | 1[16.7 µM] | nt
CC(=O)c1c(C)[nH]c(C(=O)N2c3ccccc3CC2C)c1C (stereo not drawn) | -3 | 72* | -6 | -72 | 14 | -1
CSc1ccccc1OCc1cc(C(=O)N2CCN(c3ccccc3)CC2C)no1 (stereo not drawn) | 69* | 40 | -5 | -40 | 3 | 0
OCCN(Cc1ccccc1)Cc1ncccc1O | -5 | -25 | 24* | 25 | nt | 0
N#C/C(=C(/O)c1ccco1)c1nc2ccccc2s1 | -1 | -2 | 40 | 2 | 6 | 1
COc1ccc(O)c(/C=N/Nc2nc(Nc3ccccc3)nc(-n3nc(C)cc3C)n2)c1 | 5 | 22 | -3 | -22 | -8 | -28
OCCCc1cn(Cc2ccccc2)c2ccccc12 | 56* | 19 | 2 | -19 | -2 | nt
O=S(=O)(NCC[C@@H]1CC[C@H](NS(=O)(=O)c2ccccc2Cl)[C@H](CO)O1)c1ccc(Cl)cc1 | nt | nt | -2 | nt | nt | nt
COc1cccc(/C=N/NC(=O)c2ccc(-c3ccccc3)cc2)c1O | 0 | 123* | -4 | -123 | 0 | -1
COc1ccc(NC(=O)CCn2c(=O)c3cccn3c3ccccc32)c(OC)c1 | -3 | 75* | -1 | -75 | -4 | -2
COc1ccc(CNC(=O)C[C@H]2CC[C@@H]3[C@@H](COc4ccc(NC(C)=O)cc4C(=O)N3C)O2)cc1 | nt | nt | 5 | nt | -4[16.7 µM] | nt
CCC(CO)Oc1cc(NC(=O)c2cccc([N+](=O)[O-])c2)c2ncn(C(C)C)c2c1 (stereo not drawn) | -1 | 75* | 42 | -75 | -2 | 1
CSc1cccc(NC(=S)NCCCN2CCN(c3ccc(F)cc3)CC2)c1 | -3 | -201 | -6 | 201* | 0 | 0
SMILES | CAL PDZ FP-1 | SR-BI HDL uptake | ARNT TACC3 PPI | SR-BI uptake up | miR-122 sensor | CAL PDZ FP-2
O=C(N[C@@H]1C=C[C@H](CC(=O)N2CCN(c3ccccc3)CC2)O[C@@H]1CO)c1ccncc1 | nt | nt | -5 | nt | 10[16.7 µM] | nt
O=C(Nc1ccc(F)cc1)N1C[C@H]2[C@@H](c3ccccc31)[C@@H](CO)N2C(=O)c1ccccn1 | nt | nt | 4 | nt | -13[16.7 µM] | nt
O=C(C[C@H]1C[C@@H]2c3cc(NS(=O)(=O)c4ccc(F)cc4)ccc3O[C@@H]2[C@H](CO)O1)NCc1cc(F)ccc1F | nt | nt | -9 | nt | -4[16.7 µM] | nt
COc1ccccc1CNC(=S)NCc1ccc(F)cc1 | -1 | 2 | nt | -2 | nt | -3
C[C@H]1CN([C@@H](C)CO)C(=O)c2cc(-c3ccc(C#N)cc3)cnc2O[C@H]1CN(C)C(=O)Nc1ccccc1 | nt | nt | -4 | nt | -5[16.7 µM] | nt
C[C@H](CO)N1C[C@H](C)[C@@H](CN(C)C(=O)NC2CCCCC2)OCCCC[C@H](C)Oc2ccc(NS(C)(=O)=O)cc2C1=O | nt | nt | -6 | nt | -4[16.7 µM] | nt
O=C(Nc1ccc(N2CCCC2)cc1)c1cccc(Cl)c1Cl | 4 | 79* | -1 | -79 | 12 | -1
CC(C)NC(=O)Nc1ccc2c(c1)CC(=O)N([C@@H](C)CO)C[C@@H](C)[C@@H](CN(C)Cc1ccc(Oc3ccccc3)cc1)O2 | nt | nt | + | nt | -2[16.7 µM] | nt
C[C@H](CO)N1C[C@H](C)[C@H](CN(C)C(=O)c2ccccn2)Oc2cc(C3=CCCC3)ccc2S1(=O)=O | nt | nt | -2 | nt | 11[16.7 µM] | nt
Cc1cc(C)c(C)c(S(=O)(=O)Nc2ccc(C(=O)N3CCCC3)cc2)c1C | -4 | -17 | -1 | nt | 135* | 0
NS(=O)(=O)c1ccc(NC(=O)c2ccc3c(c2)CCN3S(=O)(=O)c2ccccc2)cc1 | 2 | 64 | -4 | -64 | 11 | -1
CCC(C)c1ccc(N(CC(=O)NC(C)(C)C)C(=O)CNC(=O)c2cccs2)cc1 (stereo not drawn) | 32* | -21 | -3 | 21 | -6 | -1
CN(C)c1ccc(/C=C/c2ccc3ccccc3n2)cc1 | 100* | 4 | -12 | -4 | -1 | -1
COc1cccc(C(=O)N2C[C@@H]3[C@H](c4ccccc42)[C@@H](CO)N3C(=O)c2ccccc2)c1 | nt | nt | -2 | nt | 30[16.7 µM] | nt
CC(C)CCC(CCN1CCCC1)c1ccc2c(c1)OCO2 (stereo not drawn) | 74* | -28 | -8 | 28 | -5 | -1
